Source: PubChem BioAssay (several laboratories)
CSN inh: CSN deneddylation inhibition; Q92905; Purified CSN, SCF-Nedd8-OG deneddylation, fluorescence polarization; inhibition, % at 12.5 µM; 360,000 tested, 0.38% active; AID 651999;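 active = pattern-corrected inhibition above about 35%, with an unprinted fluorescence ratio check between 0.5 and 1.5, limit read from the data, passing the limit was not always enough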;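 also: 0% = enzyme with substrate and 100% = substrate without enzyme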
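assay system = purified human Csn5 enzyme expressed in HEK293T cells | amount = 0.24 nM enzyme | buffer or medium = Tris/NaCl/DTT buffer, pH 7.5 | reagent = 10 nM SCFSkp2-Nedd8OG | compound = one concentration, 12.5 µM, 0.25% DMSO | times = 90 min reaction at room temperature | signal = FP | read-out basis = % inhibition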
HNF4A DNA FP: change in binding of human HNF4 alpha to DNA; P41235; HNF4a-FITC DNA binding, fluorescence polarization, 1 h; activity change, % at 10 µM; 360,000 tested, 0.3% active; AID 1224865; in the data active = activity change above about 30%, passing the limit was not always enough
ATG4B inhibitor: ATG4B (human) cysteine protease inhibition | Q9Y4P1 | ATG4B cleavage of LC3-PLA2, NBD-HPC fluorescence, 1 h | inhibition, % at 8.33 µM | 340,000 tested, 0.51% active | AID 504462; in the data active = inhibition above about 40%
TPT1 inh: inhibitors of Candida albicans tRNA 2'-phosphotransferase TPT1. recombinant caTPT1, FP RNA substrate dephosphorylation. inhibition, % at 5 µM. 300,000 tested, 0.81% active. AID 1962;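 active = inhibition above the mean of all tested compounds plus 3 SD, set per screening campaign, cut at about 24% in these data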;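 also: plate controls were DMSO alone for no effect and ferristatin control at 100 nM for full effect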
Rpn11 inh: Rpn11 (human) deubiquitinase inhibition. inhibition, % at 20 µM. O00487. human 26S proteasome, Ub4-pepOG fluorescence polarization; 20S core pre-blocked with epoxomicin. 360,000 tested, 0.59% active;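 active = inhibition at 20 µM, scaled to each plate's controls, above about 33%, limit read from the data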
Target sequence (O00487 whole entry, looked up): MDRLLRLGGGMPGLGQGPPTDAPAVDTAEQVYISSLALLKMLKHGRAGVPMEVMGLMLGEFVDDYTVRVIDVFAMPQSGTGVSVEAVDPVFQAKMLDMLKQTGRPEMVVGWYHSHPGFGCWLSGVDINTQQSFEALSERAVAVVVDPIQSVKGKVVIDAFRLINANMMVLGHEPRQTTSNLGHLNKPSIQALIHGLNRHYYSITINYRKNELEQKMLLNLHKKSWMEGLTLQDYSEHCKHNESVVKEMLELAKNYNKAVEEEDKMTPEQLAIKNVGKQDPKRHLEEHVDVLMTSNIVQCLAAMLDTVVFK
SENP1 FRET inh: inhibitors of human SENP1 SUMO protease catalytic domain; Q9P0U3; recombinant SENP1 catalytic domain, CyPet-SUMO1-YPet FRET cleavage; inhibition, % at 10 µM; 360,000 tested, 0.21% active;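 active = inhibition at least 30% at 10 µM, raw YFP signal under a set limit, fluorescence ratio 0.5 to 1.5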;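 also: 0% = enzyme with DMSO and 100% = no enzyme wells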
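Material – human SENP1 catalytic domain · Input – SENP1 enzyme, 20 pM final · Compound dosing – single concentration of 10 µM compound, 0.5% DMSO final · Timing – enzyme reaction for 50 min at room temperature, dark · Measured by – FRET fluorescence in CFP and YFP emission channels · Control set – no-enzyme wells low, DMSO-plus-enzyme wells high control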
TPT1 inh confirm: confirmation of Candida albicans TPT1 inhibitors. inhibition, % at 5 µM. 2,400 tested, 74% active. shares compounds with TPT1 inh. recombinant caTPT1, fluorescence polarization, RNase T1 coupled;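 active = inhibition above the primary screen limit, the mean inhibition of all tested compounds plus 3 SD, cut at about 25% in these data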
RNase T1 inh: blocks Aspergillus oryzae RNase T1, a TPT1 counter-screen; shares compounds with TPT1 inh; RNase T1 cleavage, fluorescence polarization, 1536-well; inhibition, % at 5 µM; 2,400 tested, 83% active; AID 2153;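 active = inhibition above the solvent-only control well mean plus 3 SD, limit set per screening run, cut at about 23% in these data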;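 also: plate controls were DMSO wells with enzyme for no effect and wells without RNase T1 for full effect; inhibitors block cleavage so intact labeled substrate keeps polarization high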
Target sequence (P00651 whole entry, looked up): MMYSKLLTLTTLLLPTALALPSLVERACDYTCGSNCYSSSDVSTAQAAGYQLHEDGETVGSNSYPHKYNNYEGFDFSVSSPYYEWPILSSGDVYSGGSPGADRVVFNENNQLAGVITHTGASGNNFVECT
* = called active by the depositor; / = no result given. Most compounds without a hit are left out; they make up all but 2% or so of the library.

SMILES	CSN inh	HNF4A DNA FP	ATG4B inhibitor	TPT1 inh	Rpn11 inh	SENP1 FRET inh	TPT1 inh confirm	RNase T1 inh
CCNC(=O)c1cc2c(c(-c3cccc(-c4ccccc4F)c3)n1)[C@H](CCO)N(C(=O)CC)C2	-3.8	0.8	/	/	/	1.6	/	/
O=C(O)C(=O)/C(=C\c1ccc(Cl)cc1)c1ccc2ccccc2n1	12.4	13.3	3.0	40.5*	27.2	-35.2	35.3*	48.7*
CN(C)c1ccc(/C=C(/NC(=O)c2ccccc2)C(=O)NCCCn2ccnc2)cc1	71.8*	13.8	0.5	134.2*	/	1.3	155.1*	157.2*
Cc1cc(C)c2c(N)c(C(=O)N/N=C/c3cccnc3)sc2n1	6.7	-0.9	-14.3	15.3	-14.8	-104.9	/	/
CCN(CC)c1ccc(/C=C(/C#N)C(=O)NC(C)C)o1	148.5	183.8	-2.7	169.3*	/	-32.3	186.0*	172.8*
COc1cc2cc(Oc3ccc4ccc(=O)oc4c3)c(=O)oc2cc1OC1OC(COC(=O)CC(C)(O)CC(=O)O)C(O)C(O)C1O (stereo not given)	9.3	-5.2	-24.5	-3.2	-6.8	-60.6	/	/
Cc1ccc(C2C(C#N)=C(N)Oc3c2sc2ccccc32)o1 (stereo not given)	/	/	/	65.2*	/	/	86.0*	96.1*
Cc1cccc(-n2c(-c3ccco3)nc3nc4ccccc4nc32)c1	/	/	/	3.6	/	/	/	/
C/C(CC(=O)NCc1ccco1)=N\NC(=O)Cc1ccc(-c2ccccc2)cc1	-0.7	0.0	4.0	38.1*	-2.8	1.3	-0.3	4.3
CCN(CC)c1ccc2cc(C=O)c(=O)oc2c1	-73.2	14.2	-11.7	120.7*	/	-19.2	101.8*	100.8*
COc1ccc(OCCNc2cc(N3CCCCC3)ccc2[N+](=O)[O-])cc1	7.9	-1.0	1.0	-2.7	5.2	1.1	/	/
Cc1ccc(C)c(C(O)c2ncc(-c3ccc(C(F)(F)F)cc3)[nH]2)c1 (stereo not given)	-3.5	1.9	/	/	-0.1	1.0	/	/
CCN(CC)CCCNc1nc(CN2CCOCC2)nc2sc3c(c12)CCC3	-9.7	-4.8	-1.4	34.9*	-1.6	-2.2	7.5	9.4
NC(=O)CSC1=N/C(=C\c2ccco2)C(=O)N1c1ccc(OC(F)F)cc1	13.7	6.6	4.1	9.8	8.1	-18.4	/	/
COc1ccc2o/c(=N\O)c(C(=O)Nc3ccccc3OC)cc2c1	3.6	1.2	-12.1	162.5*	-0.1	1.0	126.5*	125.1*
COc1ccc(Cn2c3ccc(OC)cc3c3nc4ccccc4nc32)cc1	-44.1	-45.2	16.5	-0.5	-99.4	16.5	/	/
CCN(CC)c1ccc(/C=C(\C#N)c2ccccn2)cc1	34.8	88.6*	1.8	135.1*	/	-24.9	123.7*	129.5*
CC(C)(C)OC(=O)NCCCC1=CC2=CC(=O)C(C)(OC(=O)c3ccc(Cl)nc3)C(=O)C2=CO1 (stereo not given)	/	/	/	-8.8	/	/	/	/
Cc1cc(NC(=O)CSc2nc(N)c(NC(=O)c3ccco3)c(=O)[nH]2)no1	-4.2	4.3	-7.7	5.7	-0.7	-0.9	/	/
CCN(CC)c1ccc2cc(C(C)=O)c(=O)oc2c1	96.9	/	-11.7	130.8*	/	-21.9	109.0*	108.8*
CCC(C)n1c(-c2ccco2)nc2nc3ccccc3nc21 (stereo not given)	/	/	/	26.7*	/	/	14.9	19.4
COc1ccc(/C=C2\SC(=S)N(CCCC(=O)Nc3ccccn3)C2=O)cc1OC	-7.1	16.3	-23.8	32.1*	25.3	-32.9	52.5*	64.2*
CCOC(=O)c1c(Nc2ccc(Cl)cc2)sc(/C=C2\C=Nc3ccccc32)c1O	17.5	44.6*	20.4	35.6*	/	-27.6	45.7*	54.4*
CCCCCCc1cc2cc(C(N)=O)c(=N)oc2cc1O	/	/	/	66.7*	/	/	7.6	22.3*
Cc1ccc(S(=O)(=O)NCc2ccc(C(=O)N3CCCC3)cc2)cc1	3.7	3.5	1.5	33.2*	-1.7	2.6	5.9	10.3
